Screening results (PubChem BioAssay)
An excerpt weighted towards active compounds, which were near 3.2% of everything screened.
DAX1 inh-1: inhibitors of human orphan nuclear receptor DAX1 (NR0B1) | P51843 | HEK293 Gal4-DAX1 luciferase reporter, luminescence | inhibition, % at 6.75 µM | hit rate 0.99% among 340,000 | AID 504766;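 active = inhibition above the mean over all tested compounds plus 3 SD, cut at about 4.2% in these data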;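 also: inhibition shows as a rise in luminescence from relieved DAX1 repression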
SMARCA2 act: increases SMARCA2 function in MMTV reporter cells | activation, % at 9.1 µM | hit rate 1% among 370,000 | AID 652017 | MG213 cells, MMTV-luciferase reporter, dexamethasone, overnight; in the data active = activation above about 7.8%
NR2E3 ag-1: activates human photoreceptor nuclear receptor NR2E3; GST-NR2E3/biotin-RetCOR TR-FRET, 1536-well; Q9Y5X4; hit rate 0.12% among 320,000; inhibition of corepressor binding, % at 4.78 µM;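 active = percent inhibition above the cutoff of mean plus 3 SD of all tested compounds, set per screening campaign, cut at about 20% in these data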
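Material: NR2E3–RetCOR corepressor complex / Incubation: Compound–protein incubation for 5 h at 4 °C / Dosing: compound at 4.8 µM, single dose / Detection: time-resolved FRET / Benchmarks: high control biotin, low control 0.6% DMSO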
NR2E3 ag-2: activates human NR2E3 receptor. CHO-S Gal4-NCOR/VP16-NR2E3 two-hybrid, luciferase. hit rate 0.35% among 360,000. inhibition of corepressor binding, % at 3.98 µM;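 active = inhibition above the mean of all tested compounds plus 3 SD, cut at about 70% in these data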;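 also: higher means lower luciferase signal from less NR2E3 corepressor binding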
JMJD2C inh: human JMJD2C demethylase inhibition; hit rate 0.069% among 330,000; GST-JMJD2C(1-420) H3K9me3 demethylation, DELFIA europium; Q9H3R0; inhibition, % at 2.35 µM;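 active = more than half of a compound's replicate wells show inhibition beyond 50%, single wells judged on their own value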;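 also: signal counts dimethyl H3K9 product captured on neutravidin plate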
Target sequence (Q9H3R0 1-420 limits assumed): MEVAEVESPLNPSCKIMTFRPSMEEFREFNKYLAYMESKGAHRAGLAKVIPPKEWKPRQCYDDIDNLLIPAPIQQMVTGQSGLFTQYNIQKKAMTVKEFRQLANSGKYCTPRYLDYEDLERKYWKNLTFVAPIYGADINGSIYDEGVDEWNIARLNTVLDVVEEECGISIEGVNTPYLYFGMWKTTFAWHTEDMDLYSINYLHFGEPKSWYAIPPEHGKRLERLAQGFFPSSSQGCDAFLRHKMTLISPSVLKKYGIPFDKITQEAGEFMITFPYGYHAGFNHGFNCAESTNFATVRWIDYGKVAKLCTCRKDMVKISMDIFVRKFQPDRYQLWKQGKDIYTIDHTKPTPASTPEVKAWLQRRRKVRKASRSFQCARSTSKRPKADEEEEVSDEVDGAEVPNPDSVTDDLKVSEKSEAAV
DAX1 inh-2: blocks DAX1 repression of SF-1 activated StAR promoter; HEK293T StAR-luciferase reporter, SF-1/DAX-1 repression relief; inhibition, % at 6.8 µM; hit rate 1.1% among 370,000;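 active = inhibition above the mean over all tested compounds plus 3 SD, cut at about 3.6% in these data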;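 also: higher inhibition means more luminescence from relief of DAX-1 repression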
DAX1 conf: NR0B1 (human) inhibition, confirmation. inhibition, % at 6.8 µM. shares compounds with DAX1 inh-2. hit rate 87% among 2,400. HEK293T StAR-promoter luciferase reporter, SF-1/DAX-1 repression;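 active = inhibition above the average of every tested compound plus 3 SD, cut at about 3.8% in these data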;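 also: active compounds raise luminescence by relieving repression of the StAR reporter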
SF1 mutant ctr: counter-screen for DAX1 inhibitors: nonselective inhibitors with SF-1 AF2 mutant; inhibition, % at 6.8 µM; shares compounds with DAX1 inh-2; hit rate 78% among 2,400; HEK293 StAR-luciferase, luminescence;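 active = inhibition above the mean of all tested compounds plus 3 SD, cut at about 3% in these data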
Hits are given with their value; - = inactive; . = no result shown.

SMILES	DAX1 inh-1	SMARCA2 act	NR2E3 ag-1	NR2E3 ag-2	JMJD2C inh	DAX1 inh-2	DAX1 conf	SF1 mutant ctr
CN1C(=O)CSc2ccc(NC(=O)N3CCc4ccccc43)cc21	-	-	-	-	-	5.9	6.3	-
c1ccc(-c2cn3c(n2)-c2ccccc2C3)cc1	-	-	-	-	-	5.7	11.3	5.8
O=S1(=O)c2ccc(N3CC[C@@H](O)C3)cc2OCCCN1C1CC1	.	-	.	.	.	-	.	.
COC(=O)Nc1nc2ccc(C(=O)c3cccs3)cc2[nH]1	-	-	-	-	-	8.7	49	-
COc1ccc(CN=C2Nc3ccccc3CS2)cc1	-	-	-	-	-	4.7	10.8	7.2
Cc1ccc(-c2nnc(SCC(=O)Nc3ccc(F)cc3F)n2Cc2ccco2)cc1	.	-	.	.	.	-	.	.
CCN(CC)C(=O)CC[C@H]1CC[C@]2(CCCN(Cc3cccs3)C2)O1	.	-	.	.	.	-	.	.
O=C(Nc1ccc(Cl)cc1)N1CCC(c2ccccc2)C1 (stereo not given)	6.8	-	-	-	-	5.6	12	6.6
Cc1cc(O)c(-c2cc(C(=O)Nc3cccnc3)[nH]n2)cc1C	-	-	-	-	-	4.8	16	7.0
Cc1ccc2nc(-c3cccc(N)c3)oc2c1	-	-	-	-	-	5.4	15	6.8
Cc1ccc2c(Cl)c(C(=O)NC3CC3)sc2c1	-	-	.	-	-	5.9	4.4	-
COC(=O)[C@]12C[C@H](CC(=O)NCC34CC5CC(CC(C5)C3)C4)C(=O)N(Cc3ccco3)C1=C[C@H](COCc1ccccc1)O[C@@H]2C	.	-	.	.	.	-	.	.
C#CCN1CC(N(C)CCCO)CS1(=O)=O (stereo not given)	.	-	.	.	.	-	.	.
C/C=C/c1ccc2c(c1)O[C@@H](CN(C)C(=O)c1ccc(F)cc1)[C@@H](C)CN([C@H](C)CO)S2(=O)=O	-	-	.	-	.	4.8	-	4.4
Cc1ccnc(NC(=O)c2ccc(S(=O)(=O)N3CCCCCC3)cc2)c1	-	-	-	-	-	9.2	10	5.1
O=C(Nc1ccc2c(c1)OCO2)c1cnc(Cl)c(Cl)c1	-	-	.	-	.	5.6	8.1	6.5
CC1CCN(c2ccc(-c3cccc(NC(=O)c4ccco4)c3)nn2)CC1	-	-	-	-	-	8.0	11	3.4
Cc1c(C(=O)Nc2ccccc2[N+](=O)[O-])csc1-c1ccccc1	-	-	-	-	-	4.7	13.9	7.4
Cc1ccccc1-c1cc2nc(-c3ccc([N+](=O)[O-])cc3)cc(=O)n2[nH]1	-	-	-	-	-	-	.	.
CCOC(=O)[C@]12CCCC3=C1N(CCC3)C(=O)[C@@H](CC(=O)NCc1cccc(C(F)(F)F)c1)C2	.	-	.	.	.	-	.	.
COc1ccc(-c2cn3ccc4ccccc4c3n2)cc1	-	-	-	-	-	7.1	19	9.6
CCN(CC)C(=O)CC[C@@H]1CC[C@]2(CCCN(S(C)(=O)=O)C2)O1	.	-	.	.	.	-	.	.
CCc1ccc2oc(C(=O)Nc3nonc3C)c(C)c2c1	-	-	-	-	-	12	7.8	3.6
O=C(CCC1CCN(C(=O)Cc2c(F)cccc2F)CC1)NC1CC1	-	-	-	-	-	-	.	.
CCC(C)(C)C1CCC(=NNC(=O)c2ccoc2C)CC1 (stereo not given)	-	11	-	-	-	4.7	-	3.1
CCn1c(SCC(=O)N/N=C/c2cccc(Oc3ccccc3)c2)nnc1-c1ccccc1	.	-	.	.	.	-	.	.
O=C(c1cc(COc2cccc3cccnc23)on1)N1CCC[C@H]1CO	-	-	.	-	.	-	.	.
NC(=O)NC[C@@H]1CC[C@@H](Cc2ccc(-c3ccccc3)cc2)O1	-	.	.	-	.	.	.	.
O=C(NC(=S)Nc1ccccn1)c1ccc(-c2ccccc2)cc1	-	-	-	-	-	8.9	15	9.1
COc1ccc(C(=O)Nc2cc(Cl)ccc2OC(=O)c2ccc(OC)cc2)cc1	-	.	-	-	-	.	.	.
